The structures appear in SMILES notation. Calls of active or inactive are those of the source.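 The calls were made as follows: active = inhibition of 30% or more at any tested concentration; inactive = the rest.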

For the first assay, the target named is Aspartyl aminopeptidase (Homo sapiens) (UniProt Q9ULA0). The experiment in a line: hM18AAP (DNPEP) peptidase activity blockade – biochemical, QFRET fluorogenic readout, recombinant enzyme, counter-screen for PfM18AAP inhibitor project, dose response (AID 588696). Particulars: H-Glu-NHMec fluorogenic cleavage. The method, boiled down: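 System: recombinant human hM18AAP enzyme. Amount: 5 µg/mL enzyme. Reagent: 0.1 mM H-Glu-NHMec substrate. Compound dosing: twofold dilution series of compound, top dose 100 µM. Timing: enzyme reaction for 90 min at room temperature. Measured by: fluorescence of released NHMec, excitation 370 nm, emission 460 nm. Evaluation: % inhibition and fitted IC50.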
A general note: The purpose of a counterscreen is to sort out artefacts and off-target activity.
As a reminder, the IC50 is the concentration that gives 50% inhibition. As to `Oc1ccc(CCNc2cncc3ccccc23)cc1O`, the IC50 was 53.4 µM.
On the same count and under the same terms, with `COc1ccc2c(c1)C(=O)C(N)CC2` (centres undefined) the figure was 99.8 µM; with `Cc1nc(NCCc2ccc(O)c(O)c2)c2c3c(sc2n1)CCC3`, 52.3 µM; with `Cc1ccc(-c2nc(-c3ccc(O)c(O)c3)cs2)cc1`, 26.6 µM.
On the same count and under the same terms, then `CCC(C)c1ccc(N)c(O)c1` (centres undefined), with 44.6 µM.
Still for that read-out and setting: then `O=C1OCCN1CCc1nc(-c2ccc(O)c(O)c2)cs1`, with 45.8 µM.
As for `Oc1ccc(CCNc2ccc3ccccc3c2)cc1O`, the half-maximal inhibitory concentration (IC50) was 34 µM.
Still for that read-out and setting: with `CN(CCc1ccc(O)c(O)c1)c1ccnc2ccccc12` the figure was 31.1 µM; with `O=C1c2ccc3c4c(ccc(c24)C(=O)N1O)CC3`, 89.2 µM; with `O=S1(=O)c2ccccc2-c2cc(-c3nc(-c4ccc(O)c(O)c4)[nH]c3-c3ccccc3)ccc21`, 46.1 µM.
Still for that read-out and setting: with `Oc1ccc(-c2csc(Cc3cc4ccccc4[nH]3)n2)cc1O` the figure was 27.9 µM.
For `CCOc1cccc(-c2nc(-c3ccc(O)c(O)c3)cs2)c1`, the IC50 was 21.5 µM.
On to `CC(C)(C)C(=O)OCc1nc(-c2ccc(O)c(O)c2)cs1`, for which the IC50 is 33.1 µM.
Regarding `Nc1cc(C(=O)c2ccccc2)ccc1O`, the IC50 was 43.5 µM.
Same read-out and setting: with `Oc1ccc(CCNC(c2ccccc2)c2ccccc2)cc1O` the figure was 41.4 µM; with `Cc1c(-c2ccccc2)[nH]c(-c2ccc(O)c(O)c2)[n+]1O`, 73 µM; with `Oc1ccc(CCNc2cccc3ccccc23)cc1O`, 30.4 µM.

Staying with this assay, now noted: H-Glu-NHMec fluorogenic cleavage, at 50 µM (top of the series).
Regarding `Oc1ccc(CCNc2c3c(nc4ccccc24)CCCC3)cc1O`, the inhibition result is “inactive”.
The same measure, in the same setting: then `O=c1ccc2cc(O)c(O)cc2o1`, with “inactive”; and `COc1ccc(CCNc2ccnc3ccccc23)cc1OC`, with “inactive”; and `O=C(O)CCCNc1c2ccccc2nc2ccccc12`, with “inactive”.
`O=C(O)CCCCNc1c2ccccc2nc2ccccc12`: the inhibition result is “inactive”.

Still in this assay, the particulars now being: H-Glu-NHMec fluorogenic cleavage, at 100 µM (top of the series).
In the case of `NCc1cc2c3c(c(=O)oc2c(O)c1O)CCC3`, the inhibition result is “inactive”.
`Cc1c(O)c(=O)ccn1CCNc1c2ccccc2nc2ccccc12`: the inhibition result is “inactive”.
Still for that read-out and setting: then `Cc1c(OCc2ccccc2)c(=O)ccn1CCNc1c2ccccc2nc2ccccc12`, with “inactive”; and `O=c1cc(CO)oc(CN2CCCCC2)c1O`, with “inactive”; and `COc1ccc(-c2nc(-c3ccccc3)c(-c3ccccc3)[nH]2)cc1OC`, with “inactive”.
The same measure, in the same setting: with `COc1ccc(CCN2CCc3ccccc3C2)cc1OC` the entry was “inactive”; with `COc1ccc(CCCNc2c3ccccc3nc3ccccc23)cc1OC`, “inactive”; with `COc1ccc(CCNC2CCN(C)CC2)cc1OC`, “inactive”.
Consider `Oc1ccc(CCCNc2c3ccccc3nc3ccccc23)cc1O`, for which the inhibition result was “inactive”.
As to `COc1ccc(-c2csc(-c3ccccc3)n2)cc1OC`, the inhibition result is “inactive”.
Turning to `COc1ccc(CCN2CCN(C)CC2)cc1OC`, the inhibition entry was “inactive”.
On to `COc1ccc(CC(=O)O)cc1OC`, for which the inhibition entry is “inactive”.
As to `Oc1ccc(CCNc2c3ccccc3nc3ccccc23)cc1`, the inhibition result was “inactive”.
Still for that read-out and setting: then `COc1ccc(CCN(C)c2ccncc2)cc1OC`, with “inactive”; and `COc1ccc(-c2csc(-c3ccccc3OC)n2)cc1OC`, with “inactive”; and `COc1ccc(CCN(C)CCc2ccccc2)cc1OC`, with “inactive”.
Same read-out and setting: then `COc1ccc(CNc2c3ccccc3nc3ccccc23)cc1OC`, with “inactive”; and `COc1ccc(CCN(C)c2ccnc3ccccc23)cc1OC`, with “inactive”.
On the same count and under the same terms, with `COc1cccc(CCNc2c3ccccc3nc3ccccc23)c1` the entry was “inactive”; with `O=C(c1ccco1)N1CCN(Cc2cc(=O)c(O)c[nH]2)CC1`, “inactive”.
On to `COc1ccc(CCNc2ccncc2)cc1OC`, for which the inhibition result is “inactive”.
On to `COc1ccc(CCNc2cncc3ccccc23)cc1OC`, for which the inhibition entry is “inactive”.
Regarding `CCC(C)C(=O)Nc1ccccc1O` (centres undefined), the inhibition entry is “inactive”.
Still for that read-out and setting: then `Oc1ccc(CCN2CCc3ccccc3C2)cc1O`, with “inactive”; and `O=C(c1ccco1)N1CCN(Cc2cc(=O)c(O)co2)CC1`, with “inactive”; and `COc1ccc(CCNc2cccc3ccccc23)cc1OC`, with “inactive”.
The same measure, in the same setting: then `Oc1ccc(CCNC2CCN(Cc3ccccc3)CC2)cc1O`, with “inactive”; and `CCC(C)C(=O)Nc1ccccc1N` (centres undefined), with “inactive”; and `O=c1cc(CN2CCN(Cc3ccccc3)CC2)c2ccc(O)c(O)c2o1`, with “inactive”.
Regarding `NCCNc1c2ccccc2nc2ccccc12`, the inhibition result is “inactive”.
On to `COc1ccc(CCNC2CCN(Cc3ccccc3)CC2)cc1OC`, for which the inhibition result is “inactive”.
For the molecule `COc1cccc(-c2nc(-c3ccc(OC)c(OC)c3)cs2)c1`, the inhibition entry is “inactive”.
Same read-out and setting: with `COc1ccc(CCC(=O)O)cc1OC` the entry was “inactive”; with `COc1ccc(CCNc2ccc3ccccc3c2)cc1OC`, “inactive”; with `COc1ccc(CCNc2c3c(nc4ccccc24)CCCC3)cc1OC`, “inactive”.
On to `COc1ccc(CCNc2c3ccccc3nc3ccccc23)cc1OC`, for which the inhibition result was “inactive”.
For `CN(CCc1ccc(O)c(O)c1)c1ccncc1`, the inhibition entry was “inactive”.

The values above are taken from PubChem BioAssay AID588696 (Southern Research Specialized Biocontainment Screening …, 2011).
